Measured values as given in ChEMBL document CHEMBL1781962, “Development of Fluorescent Ligands for the Human 5-HT1A Receptor” (ACS Med Chem Lett, 2010).
Active and inactive are the calls of the source. The calls are words filed in the database; no cut-off is given here.

Legend:
[1] = target: 5-hydroxytryptamine receptor 6 (Homo sapiens) (UniProt P50406); assay: Displacement of [3H]LSD from human 5HT6 receptor expressed in HEK293 cells after 120 mins by radioligand displacement assay; format: cell-based
Sequence of 5-hydroxytryptamine receptor 6 (Homo sapiens) (P50406 whole entry): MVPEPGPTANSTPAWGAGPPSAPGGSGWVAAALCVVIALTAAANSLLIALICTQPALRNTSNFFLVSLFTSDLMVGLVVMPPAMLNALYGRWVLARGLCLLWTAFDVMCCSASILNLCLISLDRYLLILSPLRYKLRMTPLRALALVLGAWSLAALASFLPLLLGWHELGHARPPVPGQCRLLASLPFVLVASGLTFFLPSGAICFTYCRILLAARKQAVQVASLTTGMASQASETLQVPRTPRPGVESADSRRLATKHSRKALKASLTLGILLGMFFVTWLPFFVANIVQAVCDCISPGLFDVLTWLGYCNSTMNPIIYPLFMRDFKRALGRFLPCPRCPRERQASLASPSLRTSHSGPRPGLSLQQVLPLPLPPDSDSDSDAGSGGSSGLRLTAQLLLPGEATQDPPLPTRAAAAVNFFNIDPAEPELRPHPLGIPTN
Outline: (§1)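 Selectivity screen by radioligand binding at the 5-HT2A, 5-HT4e, 5-HT5a, 5-HT6 and 5-HT7 receptors. Test compound was used at a single concentration of 1 μM. Read-out was percent displacement of the corresponding radioligand.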

[2] = target: 5-hydroxytryptamine receptor 4 (Homo sapiens) (UniProt Q13639); assay: Binding affinity to human 5-HT4e receptor at 1 uM by radioligand displacement assay; outline: as §1
Sequence of 5-hydroxytryptamine receptor 4 (Homo sapiens) (Q13639 whole entry): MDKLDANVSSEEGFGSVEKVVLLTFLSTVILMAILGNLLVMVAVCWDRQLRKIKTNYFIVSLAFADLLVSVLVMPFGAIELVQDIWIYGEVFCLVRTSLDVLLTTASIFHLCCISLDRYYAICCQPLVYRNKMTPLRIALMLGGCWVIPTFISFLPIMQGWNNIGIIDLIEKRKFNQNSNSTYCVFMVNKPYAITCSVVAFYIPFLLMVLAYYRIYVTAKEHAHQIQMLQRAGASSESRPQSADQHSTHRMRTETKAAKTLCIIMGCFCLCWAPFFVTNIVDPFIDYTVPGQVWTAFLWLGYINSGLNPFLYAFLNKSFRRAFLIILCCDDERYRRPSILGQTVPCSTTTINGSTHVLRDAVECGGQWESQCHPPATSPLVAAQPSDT

[3] = target: 5-hydroxytryptamine receptor 7 (Homo sapiens) (UniProt P34969); assay: Displacement of [3H]LSD from human 5HT7 receptor expressed in HEK293 cells at 1 uM after 120 mins by scintillation counting; format: cell-based; outline: as §1
Sequence of 5-hydroxytryptamine receptor 7 (Homo sapiens) (P34969 whole entry): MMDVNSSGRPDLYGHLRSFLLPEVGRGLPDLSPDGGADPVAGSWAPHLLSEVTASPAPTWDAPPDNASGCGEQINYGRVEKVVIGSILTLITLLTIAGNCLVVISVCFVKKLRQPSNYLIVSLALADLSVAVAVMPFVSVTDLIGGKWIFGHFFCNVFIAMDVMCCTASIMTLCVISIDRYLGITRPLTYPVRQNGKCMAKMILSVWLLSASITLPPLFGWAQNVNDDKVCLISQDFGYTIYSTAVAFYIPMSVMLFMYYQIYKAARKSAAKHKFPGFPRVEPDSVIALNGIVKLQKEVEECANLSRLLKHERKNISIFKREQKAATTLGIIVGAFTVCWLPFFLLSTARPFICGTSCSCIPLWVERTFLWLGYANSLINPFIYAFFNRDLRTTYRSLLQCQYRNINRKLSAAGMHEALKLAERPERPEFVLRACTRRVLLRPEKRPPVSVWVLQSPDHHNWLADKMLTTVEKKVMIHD

[4] = target: 5-hydroxytryptamine receptor 5A (Homo sapiens) (UniProt P47898); assay: Binding affinity to human 5HT5A receptor at 1 uM by radioligand displacement assay; outline: as §1
Sequence of 5-hydroxytryptamine receptor 5A (Homo sapiens) (P47898 whole entry): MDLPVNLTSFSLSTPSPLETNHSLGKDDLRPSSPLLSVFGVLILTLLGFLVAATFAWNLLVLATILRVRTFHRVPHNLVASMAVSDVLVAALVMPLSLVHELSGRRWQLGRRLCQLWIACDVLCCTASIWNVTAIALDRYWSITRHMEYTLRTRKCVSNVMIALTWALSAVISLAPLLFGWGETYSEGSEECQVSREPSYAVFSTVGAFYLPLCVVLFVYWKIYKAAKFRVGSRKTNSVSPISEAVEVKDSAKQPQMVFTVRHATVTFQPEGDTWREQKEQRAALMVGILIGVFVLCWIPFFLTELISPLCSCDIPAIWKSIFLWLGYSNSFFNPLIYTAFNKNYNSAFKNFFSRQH

[5] = target: 5-hydroxytryptamine receptor 2A (Homo sapiens) (UniProt P28223); assay: Binding affinity to human 5HT2A receptor at 1 uM by radioligand displacement assay; outline: as §1
Sequence of 5-hydroxytryptamine receptor 2A (Homo sapiens) (P28223 whole entry): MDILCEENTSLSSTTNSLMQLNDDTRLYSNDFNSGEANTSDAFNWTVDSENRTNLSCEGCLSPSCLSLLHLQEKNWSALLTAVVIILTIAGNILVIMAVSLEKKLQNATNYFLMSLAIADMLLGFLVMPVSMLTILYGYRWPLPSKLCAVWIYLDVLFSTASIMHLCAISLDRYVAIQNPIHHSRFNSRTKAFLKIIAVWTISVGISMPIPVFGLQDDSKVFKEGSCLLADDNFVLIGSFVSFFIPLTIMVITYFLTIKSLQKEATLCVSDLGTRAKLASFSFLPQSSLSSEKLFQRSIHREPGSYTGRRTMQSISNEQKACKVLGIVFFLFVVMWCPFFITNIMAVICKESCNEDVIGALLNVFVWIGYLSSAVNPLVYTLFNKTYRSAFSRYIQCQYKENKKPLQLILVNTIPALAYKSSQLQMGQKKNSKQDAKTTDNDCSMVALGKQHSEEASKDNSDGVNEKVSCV

[6] = target: T1, 5-hydroxytryptamine receptor 1A (Homo sapiens, UniProt P08908); assay: Displacement of [3H]8-OH-DPAT from human 5HT1A receptor expressed in EBNA gene-positive HEK293 cells after 120 mins; format: cell-based
T1 sequence (P08908 whole entry): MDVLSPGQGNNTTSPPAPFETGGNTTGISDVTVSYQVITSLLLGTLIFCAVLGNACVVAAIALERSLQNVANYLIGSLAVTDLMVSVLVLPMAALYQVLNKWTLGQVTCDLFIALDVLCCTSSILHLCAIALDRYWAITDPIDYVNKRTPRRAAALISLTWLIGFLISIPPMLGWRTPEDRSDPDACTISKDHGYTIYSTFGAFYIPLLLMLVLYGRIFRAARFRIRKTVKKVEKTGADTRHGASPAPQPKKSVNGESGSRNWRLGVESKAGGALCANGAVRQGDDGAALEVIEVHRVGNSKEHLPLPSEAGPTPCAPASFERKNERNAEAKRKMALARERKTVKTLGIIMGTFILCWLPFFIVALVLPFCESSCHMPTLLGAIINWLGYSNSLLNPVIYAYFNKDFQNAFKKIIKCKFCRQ
Outline: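 Radioligand competition binding with [3H]-8-hydroxy-DPAT on membranes from transfected HEK-293 EBNA cells expressing h5-HT1AR. Buffer was 50 mM Tris-HCl, 0.5 mM MgSO4, pH 7.4. Ki was obtained from IC50 by the Cheng-Prusoff equation. Values are means ± SEM of 2–4 independent experiments, each run in triplicate.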

[7] = target: T1, 5-hydroxytryptamine receptor 1A; assay: Binding affinity to human 5HT1A receptor expressed in HEK-293 EBNA cell membranes by [3H]-8-hydroxy-DPAT radioligand binding

Ki [6] [nM] | Structure (SMILES) | further results
2 | CN(C)c1cccc2c(S(=O)(=O)NCCCCC34CCCN3C(=O)N(CCCCN3CCN(c5cccc6ccccc56)CC3)C4=O)cccc12 (stereo not drawn) | Activity [1]: inactive; Activity [2]: inactive; Activity [3]: > 80%; Activity [4]: > 80%; Activity [5]: > 80%; Ki [7]: 38 nM
98 | CN(C)S(=O)(=O)c1ccc2c(N3CCN(CCCCN4C(=O)C5CCCN5C4=O)CC3)cccc2c1 (stereo not drawn) | –
9 | COc1ccccc1N1CCN(CCCCN2C(=O)N3CCCC3(CCCCNCCCCCNS(=O)(=O)c3cccc4c(N(C)C)cccc34)C2=O)CC1 (stereo not drawn) | –
350 | CN(C)S(=O)(=O)c1cccc2c(N3CCN(CCCCN4C(=O)C5CCCN5C4=O)CC3)cccc12 (stereo not drawn) | –
7 | COc1ccccc1N1CCN(CCCCN2C(=O)N3CCCC3(CCNCCCCCNS(=O)(=O)c3cccc4c(N(C)C)cccc34)C2=O)CC1 (stereo not drawn) | –
2.4 | O=C1C2CCCN2C(=O)N1CCCCN1CCN(c2cccc3ccccc23)CC1 (stereo not drawn) | –
5 | CN(C)c1cccc2c(S(=O)(=O)NCCCCCCCC34CCCN3C(=O)N(CCCCN3CCN(c5cccc6ccccc56)CC3)C4=O)cccc12 (stereo not drawn) | –
11 | COc1ccccc1N1CCN(CCCCN2C(=O)N3CCCC3(CCCCNS(=O)(=O)c3cccc4c(N(C)C)cccc34)C2=O)CC1 (stereo not drawn) | –
2.4 | CN(C)S(=O)(=O)c1ccc2cccc(N3CCN(CCCCN4C(=O)C5CCCN5C4=O)CC3)c2c1 (stereo not drawn) | –
5.5 | COc1ccccc1N1CCN(CCCCN2C(=O)C3CCCN3C2=O)CC1 (stereo not drawn) | –
15 | COc1ccccc1N1CCN(CCCCN2C(=O)N3CCCC3(CCCCCCCNS(=O)(=O)c3cccc4c(N(C)C)cccc34)C2=O)CC1 (stereo not drawn) | –

Structure (SMILES) | Ki [6] [nM] | further results
CN(C)c1cccc2c(S(=O)(=O)N3CCN(CCCCN4C(=O)C5CCCN5C4=O)CC3)cccc12 (stereo not drawn) | > 1000 | –
